Compound activity: PubChem, The Scripps Research Institute Molecular Screening Center
Shown are actives, neighbours in structure and some others; about 2.7% of the full set was active somewhere.
PAFAH2 inh = inhibitors of human PAFAH2 | inhibition, % at 3.39 µM | 0.99% of 340,000 active | recombinant PAFAH2, FP-rhodamine activity probe, fluorescence polarization | AID 492956;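 active = inhibition above the mean over all tested compounds plus 3 SD, cut at about 30% in these data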;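 note: inhibitors block probe labeling of enzyme so polarization drops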
pPAFAH inh = pPAFAH (human) enzyme inhibition | Q13093 | recombinant pPAFAH, FP-rhodamine probe fluorescence polarization | inhibition, % at 3.39 µM | 1.5% of 330,000 active | AID 463082;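 active = inhibition above the mean inhibition across the screen plus 3 SD, cut at about 25% in these data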;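 note: inhibitors block binding of the rhodamine activity-based probe so polarization drops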
Target sequence (Q13093 whole entry, looked up): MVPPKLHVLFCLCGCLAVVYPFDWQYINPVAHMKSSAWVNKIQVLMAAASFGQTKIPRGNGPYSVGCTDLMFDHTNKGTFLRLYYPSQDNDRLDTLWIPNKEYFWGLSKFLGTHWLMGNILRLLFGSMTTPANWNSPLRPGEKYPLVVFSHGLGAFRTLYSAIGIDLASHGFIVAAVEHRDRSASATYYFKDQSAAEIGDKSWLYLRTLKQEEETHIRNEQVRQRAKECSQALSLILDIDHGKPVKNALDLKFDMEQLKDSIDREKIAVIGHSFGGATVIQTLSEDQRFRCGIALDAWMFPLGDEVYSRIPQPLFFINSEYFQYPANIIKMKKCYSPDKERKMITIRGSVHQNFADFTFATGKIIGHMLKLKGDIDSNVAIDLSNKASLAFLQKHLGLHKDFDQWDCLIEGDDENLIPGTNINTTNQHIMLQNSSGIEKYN
PAFAH1B3 FP inh = blocks human PAF acetylhydrolase 1B catalytic subunit 3 | recombinant PAFAH1B3, FP-rhodamine probe, fluorescence polarization | inhibition, % at 3.39 µM | 0.28% of 340,000 active | AID 492972;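 active = inhibition above the screen-wide average of all tested compounds plus 3 SD, cut at about 25% in these data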
RBBP9 inh = blocks human serine hydrolase RBBP9; O75884; recombinant RBBP9, FP-Rh probe fluorescence polarization; inhibition, % at 7.94 µM; 0.2% of 220,000 active; AID 1515;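 active = inhibition above the campaign mean of all tested compounds plus 3 SD, cut at about 14% in these data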
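Test system: recombinant human RBBP9. Quantity: 2.5 µM RBBP9 dispensing solution, before mixing. Detection: FP readout at 525/598 nm. Reagent: Serine-hydrolase probe FP-Rh, 375 nM pre-mixing. Measure: % inhibition. Control set: DMSO-treated enzyme wells and wells lacking RBBP9. Buffer or medium: Tris-NaCl-Pluronic buffer, pH 8.0. Times: preincubation 30 min plus labeling 45 min at 25 °C.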
PAFAH1B2 FP inh = PAFAH1B2 (human) inhibition | 1.2% of 340,000 active | inhibition, % at 3.39 µM | recombinant PAFAH1B2, FP-rhodamine activity probe, fluorescence polarization | P68402 | AID 492953;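 active = inhibition above the mean of all tested compounds plus 3 SD, cut at about 24% in these data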
Target sequence (P68402 whole entry, looked up): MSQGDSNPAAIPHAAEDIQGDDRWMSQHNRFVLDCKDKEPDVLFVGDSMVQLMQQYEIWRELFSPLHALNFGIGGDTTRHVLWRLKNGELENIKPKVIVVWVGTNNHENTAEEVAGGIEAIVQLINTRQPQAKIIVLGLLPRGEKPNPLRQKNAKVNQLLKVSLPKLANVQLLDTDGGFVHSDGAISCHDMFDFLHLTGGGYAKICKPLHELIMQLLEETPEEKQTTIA
Each line names hits and unclear results; the compound was inactive in the other large screens.

CN(C)[C@@H]1C(=O)C(C(N)=O)=C(O)[C@@]2(O)C(=O)C3=C(O)c4c(O)ccc(Cl)c4[C@@](C)(O)C3C[C@@H]12 (stereo partly specified)	none (no result: pPAFAH inh)
CN1C(=O)NC(=O)/C(=C/c2ccc([N+](=O)[O-])s2)C1=O	pPAFAH inh 25
O=P(Oc1ccccc1)(Oc1ccccc1)C(Nc1ccccc1)c1ccccc1 (stereo unspecified)	none
NP(=O)(OCCCc1ccccc1)c1ccccc1 (stereo unspecified)	none (no result: RBBP9 inh)
COC(=O)C1=C(c2cccc(OCc3ccccc3)c2)C[C@@H]2CC[C@H]1N2C(=O)NCCCc1ccccc1	pPAFAH inh 30 (no result: RBBP9 inh)
CC(N)C(=O)OC(C)(C)Cc1ccc(Cl)cc1 (stereo unspecified)	none (no result: RBBP9 inh)
CC12CCC3C(CCC4(O)CC(O)CCC34C=NO)C1(O)CCC2C1=COC(=O)C1 (stereo unspecified)	none (no result: pPAFAH inh, RBBP9 inh)
O=c1[nH]c(=S)n(Cc2ccc(F)cc2)c(O)c1C=NCc1ccc2c(c1)OCO2	none
CNC(=S)N1CC2CC(C1)c1cccc(=O)n1C2 (stereo unspecified)	none
CC(C)CCOP(N)(=O)Oc1ccccc1 (stereo unspecified)	none (no result: RBBP9 inh)
Cn1c(O)c(/C=C/C=Nc2ccccc2)c(=O)n(C)c1=S	none
CC(=O)NC(Cc1ccc(N(CCCl)CCCl)cc1)C(=O)O (stereo unspecified)	none
Cc1cccc(CNCCc2ccccc2)n1	none
CN(C)[C@@H]1C(=O)C(C(N)=O)=C(O)[C@@]2(O)C(=O)C3=C(O)c4c(O)cccc4[C@@](C)(O)[C@H]3C[C@@H]12	pPAFAH inh 73 (no result: PAFAH2 inh, PAFAH1B3 FP inh, RBBP9 inh, PAFAH1B2 FP inh)
COC(=O)C1=C(c2ccc(OC)c(OC)c2)C[C@@H]2CC[C@H]1N2C(=O)NCCOc1ccc(OC)cc1	none (no result: RBBP9 inh)
NCC(O)c1cc(O)c(O)cc1F (stereo unspecified)	pPAFAH inh 27 (no result: RBBP9 inh)
CCOC(=O)C1CCN(/C=C2/C(=O)NC(=O)N(c3cccc(C)c3C)C2=O)CC1	none
O=C(Cc1ccccc1)NC(Cc1ccc(Cl)cc1)C(=O)O (stereo unspecified)	PAFAH1B2 FP inh 38
O=c1[nH]c(=O)n(Cc2ccc(F)cc2)c(O)c1C=NCCCn1ccnc1	none
O=c1[nH]c(=S)n(Cc2ccc(F)cc2)c(O)c1C=NCCCn1ccnc1	PAFAH1B2 FP inh 30
O=C(c1ccc2c(c1)OCO2)N1CCC2(CC1)OCCO2	none
O=C(Cc1ccc(N(CCCl)CCCl)cc1)NC(Cc1ccc(Cl)cc1)C(=O)O (stereo unspecified)	PAFAH1B2 FP inh 60 (no result: RBBP9 inh)
C/C=C(\C)C(=O)OC1C(C)=C2C(C1OC(=O)CCCCC)C(C)(OC(C)=O)CC(OC(=O)CCC)C1(O)C2OC(=O)C1(C)O (stereo unspecified)	pPAFAH inh 38 (no result: PAFAH2 inh, PAFAH1B3 FP inh, RBBP9 inh, PAFAH1B2 FP inh)
COc1cccc2c1C(=O)c1c(O)c3c(c(O)c1C2=O)CC(O)(C(C)=NO)CC3OC1CC(N)C(O)C(C)O1 (stereo unspecified)	PAFAH2 inh 42, PAFAH1B3 FP inh 30, PAFAH1B2 FP inh 45 (no result: pPAFAH inh, RBBP9 inh)
C=C[C@@H]1C[C@@]1(C)[C@@H](NP(=O)(c1ccccc1)c1ccccc1)c1ccccc1	PAFAH1B2 FP inh 41
O=c1cc(C(F)(F)F)c2cc3c4c(c2o1)CCCN4CCC3	pPAFAH inh 26
NP(=O)(OCCCc1ccccc1)Oc1ccc(Cl)cc1 (stereo unspecified)	PAFAH1B2 FP inh 95 (no result: RBBP9 inh)
OCCCCO	none (no result: RBBP9 inh)
Cn1ncnc2c(=O)n(C)c(=O)nc1-2	PAFAH2 inh 59, PAFAH1B3 FP inh 75, PAFAH1B2 FP inh 51 (no result: RBBP9 inh)
CCOC(=O)C1(c2ccccc2)CCN(CC(=O)c2ccc(NC(C)=O)cc2)CC1	none (no result: pPAFAH inh, RBBP9 inh)
COc1ccc(N2C(=O)CC(N3CC=C(c4ccccc4)CC3)C2=O)cc1 (stereo unspecified)	none
Cc1ccc(Sc2ccc(C=C3C(=O)N(C)C(=O)N(C)C3=O)o2)cc1	PAFAH1B2 FP inh 57
O=C(N/N=C/c1c(O)n(Cc2ccc(F)cc2)c(=S)[nH]c1=O)c1ccncc1	PAFAH1B2 FP inh 42
CCCCn1c(C)c(C(=O)OCC)c2c(CN3CCCC3)c(O)ccc21	pPAFAH inh 27 (no result: RBBP9 inh)
CN1CCc2cc3c(c4c2C1Cc1ccccc1-4)OCO3 (stereo unspecified)	pPAFAH inh 29 (no result: RBBP9 inh)
CNC(=O)Oc1ccc(C(=O)N2c3ccccc3NC(=O)C2C)cc1 (stereo unspecified)	PAFAH1B2 FP inh 48 (no result: RBBP9 inh)
Ic1ccccc1CN[C@@H]1C2CCN(CC2)[C@@H]1C(c1ccccc1)c1ccccc1	none (no result: RBBP9 inh)
COC(=O)C1=C(c2cccc(OC)c2OC)C[C@@H]2CC[C@H]1N2C(=O)NCCCOC(C)C	none (no result: RBBP9 inh)
Cc1nc2ccc(Br)cc2c(=O)n1-c1ccc([N+](=O)[O-])c(C(F)(F)F)c1	none (no result: RBBP9 inh)
COc1ccc(C2CN(C)CC2C(=O)c2ccc(C)cc2)cc1Cl (stereo unspecified)	none
CN1C(=O)NC(=O)/C(=C/c2ccc([N+](=O)[O-])o2)C1=O	none (no result: PAFAH2 inh, PAFAH1B3 FP inh, PAFAH1B2 FP inh)
COC(=O)[C@]1(C)C[C@H]1[C@H](NP(=O)(c1ccccc1)c1ccccc1)c1ccccc1	none
CC(C)CCOP(N)(=O)Oc1ccccc1Cl (stereo unspecified)	PAFAH1B3 FP inh 26, PAFAH1B2 FP inh 85 (no result: RBBP9 inh)
O=C(c1ccc(N2CCCCCC2)c([N+](=O)[O-])c1)N1CCC2(CC1)OCCO2	pPAFAH inh 33
O=c1[nH]c(=S)n(Cc2ccc(F)cc2)c(O)c1/C=N/N1CCCCCC1	PAFAH1B2 FP inh 33
CCOC(=O)CC1=C(C(=O)OCC)C2(C(=O)N1CC(=O)OC)C(C#N)=C(N)Oc1ccccc12 (stereo unspecified)	none
CCCCn1c(NC(=O)c2ccc(Br)o2)c(C(=O)OCC)c2nc3ccccc3nc21	PAFAH2 inh 41, PAFAH1B3 FP inh 77, PAFAH1B2 FP inh 38
NP(=O)(OCCCc1ccccc1)Oc1ccccc1Cl (stereo unspecified)	PAFAH2 inh 67, PAFAH1B3 FP inh 45, PAFAH1B2 FP inh 92 (no result: RBBP9 inh)
O=C(O)CCn1cc(C=C2C(=O)NC(=O)NC2=O)c(-c2ccc(Br)cc2)n1	PAFAH1B2 FP inh 33
O=P(O)(Oc1ccccc1)OC(c1ccccc1)C(F)(F)C(F)(F)F (stereo unspecified)	PAFAH1B2 FP inh 77
CCN(CC)C(=O)c1ccc2c(c1)C1C=CCC1C(C(=O)O)N2 (stereo unspecified)	PAFAH2 inh 40, PAFAH1B3 FP inh 40 (no result: pPAFAH inh, RBBP9 inh)
CCCCn1c(C)c(C(=O)OCC)c2c(CN3CCOCC3)c(O)ccc21	none
CC1CC(NC(=O)C2C3CCC(O3)C2C(=O)O)CC(C)(C)C1 (stereo unspecified)	none
COc1ccc2[nH]c(C)c(CCNCc3cc(OC)c4c(c3)OCO4)c2c1	none (no result: RBBP9 inh)
O=S(=O)(NC1CCCCCCC1)OCC(Cl)(Cl)Cl	pPAFAH inh 29, PAFAH1B2 FP inh 48 (no result: RBBP9 inh)
Cn1cc(C(=O)OCC(=O)NC2CCCCC2)c2ccccc21	PAFAH2 inh 72, pPAFAH inh 33 (no result: RBBP9 inh)
C=CCn1c(O)c(C(CC)=Nc2ccc(N(C)C)cc2)c(=O)[nH]c1=O	pPAFAH inh 34 (no result: PAFAH2 inh, PAFAH1B3 FP inh, PAFAH1B2 FP inh)
